In series [1] the test system is Mus musculus. The series can be described thus: Antidepressant activity in C57BL/6J mouse assessed as average force at […] mg/kg, ip measured over 6 mins by tail suspension test (reference value: 0.281 +/- 0.018 to 0.359 +/- 0.027 N). The series is classed as functional.
Series [2] has as its system Mus musculus. The experiment in a line: Toxicity in ip dosed Albino Swiss mouse assessed as effect on spontaneous locomotory activity at MED measured over 2 to 6 mins. As to conditions: in vivo.
The target of series [3] is 5-hydroxytryptamine receptor 2A (Homo sapiens, UniProt P28223). The experiment in a line: Displacement of [3H]-Ketanserin from human 5-HT2A receptor expressed in HEK293 cells after 1 hr. The series is classed as cell-based. In general terms: In a radioligand displacement assay an active substance lowers the binding of a labelled ligand.
Chain of 5-hydroxytryptamine receptor 2A (P28223 whole entry): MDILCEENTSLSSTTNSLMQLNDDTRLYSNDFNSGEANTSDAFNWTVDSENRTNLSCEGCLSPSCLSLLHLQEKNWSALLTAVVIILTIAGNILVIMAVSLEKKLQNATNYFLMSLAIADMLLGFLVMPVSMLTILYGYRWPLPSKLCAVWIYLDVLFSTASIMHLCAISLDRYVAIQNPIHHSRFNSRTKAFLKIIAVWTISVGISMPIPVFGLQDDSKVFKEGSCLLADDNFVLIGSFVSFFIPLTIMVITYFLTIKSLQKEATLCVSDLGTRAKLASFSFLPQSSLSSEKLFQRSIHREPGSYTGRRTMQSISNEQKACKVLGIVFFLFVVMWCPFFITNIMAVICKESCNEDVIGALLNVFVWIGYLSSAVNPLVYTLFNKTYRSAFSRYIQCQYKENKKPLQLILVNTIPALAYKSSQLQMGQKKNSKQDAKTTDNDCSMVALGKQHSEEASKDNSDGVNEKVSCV
Series [4] concerns Mus musculus. The experiment in a line: Antidepressant activity in C57BL/6J mouse assessed as number of events at 0.625 mg/kg, ip measured over 6 mins by tail suspension test (reference value: 1325.1 +/- 77.8 to 1773.4 +/- 109.9). The series is classed as functional.
Series [5] relates to Mus musculus. The series can be described thus: Antidepressant activity in C57BL/6J mouse assessed as immobility time at 0.625 mg/kg, ip measured over 6 mins by tail suspension test (reference value: 160.7 +/- 12 to 170.6 +/- 9 sec). The series is classed as functional.
For series [6], the target named is Adrenergic receptor alpha-1 (Rattus norvegicus). The series can be described thus: Displacement of [3H]-prazosin from rat alpha1 adrenoceptor in rat cerebral cortex after 1 hr.
The test system of series [7] is Mus musculus. The series can be described thus: Antidepressant activity in C57BL/6J mouse assessed as number of events at […] mg/kg, ip measured over 6 mins by tail suspension test (reference value: 1325.1 +/- 77.8 to 1773.4 +/- 109.9). The series is classed as functional.
Series [8] has as its target 5-hydroxytryptamine receptor 6 (Homo sapiens, UniProt P50406). The series can be described thus: Displacement of [3H]-LSD from human 5-HT6 receptor expressed in HEK293 cells after 1 hr. The series is classed as cell-based. In a few lines:
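Membranes from stably transfected HEK293 cells were homogenized in assay buffer and spun twice at 35,000 g with a 15-min 37 °C step between. Binding ran 1 h at 37 °C and was stopped by rapid filtration, then filter radioactivity was counted. 5-HT6 buffer: 50 mM Tris-HCl, 0.5 mM EDTA, 4 mM MgCl2, with methiothepine for nonspecific binding. D2L buffer: Tris-HCl, EDTA, MgCl2, 120 mM NaCl, KCl, CaCl2, ascorbate, with (+)butaclamol for nonspecific binding. Triplicate, 7–8 concentrations (10^-11–10^-4 M).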

The test system of series [9] is Mus musculus. The experiment in a line: Antidepressant activity in C57BL/6J mouse assessed as immobility time at […] mg/kg, ip measured over 6 mins by tail suspension test (reference value: 160.7 +/- 12 to 170.6 +/- 9 sec). The series is classed as functional.
Series [10] relates to Mus musculus. The series can be described thus: Antidepressant activity in C57BL/6J mouse assessed as immobility time at 5 mg/kg, ip measured over 6 mins by tail suspension test (reference value: 160.7 +/- 12 to 170.6 +/- 9 sec). The series is classed as functional.

Chain of 5-hydroxytryptamine receptor 6 (P50406 whole entry): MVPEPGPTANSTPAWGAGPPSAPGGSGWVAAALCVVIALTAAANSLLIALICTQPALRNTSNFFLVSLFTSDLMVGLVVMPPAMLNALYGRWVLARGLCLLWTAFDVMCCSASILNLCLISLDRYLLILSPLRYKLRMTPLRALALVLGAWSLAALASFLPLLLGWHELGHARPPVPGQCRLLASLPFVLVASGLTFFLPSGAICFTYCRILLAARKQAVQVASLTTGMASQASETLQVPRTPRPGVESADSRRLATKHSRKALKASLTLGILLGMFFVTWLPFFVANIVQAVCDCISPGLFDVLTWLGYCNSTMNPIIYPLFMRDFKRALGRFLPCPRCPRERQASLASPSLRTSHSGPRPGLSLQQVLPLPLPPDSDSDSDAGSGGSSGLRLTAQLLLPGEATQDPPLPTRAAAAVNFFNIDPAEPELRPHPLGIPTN

By Ki is commonly meant the equilibrium dissociation constant of an inhibitor or competing ligand from its target. A higher Ki goes with lower affinity. On to `O=S(=O)(NC1CCN(CCOc2ccccc2C2CCCC2)CC1)c1cccc(F)c1`, for which the Activity with Mus musculus [1] is reported as 0.29 N; in the series on Mus musculus [2], “Non-toxic”; in the series on Mus musculus [4] it was 1446.8; with Mus musculus [7] it was 1595.4. Further, the Ki is 303 nM in [3], 1525 nM in series [6] and 281 nM in series [8]. Besides, the Time in the series on Mus musculus [5] is recorded as 234.4 s; in the series on Mus musculus [9], 192.5 s; with Mus musculus [10], 142.8 s.

These data come from ChEMBL document CHEMBL3758131, “Towards new 5-HT7 antagonists among arylsulfonamide derivatives of (aryloxy)ethyl-alkyl amines: Multiobjective based design, synthesis, and antidepressant and anxiolytic properties” (Eur J Med Chem, 2016).
